# Data taken from ChEMBL document CHEMBL5058577, “EUbOPEN Chemogenomics Library 2 (Multiplex)” (2022).
# Tested on: Fibroblast
# Assay: Multiplex assay against human fibroblast
# Assay type: toxicity, cell-based
# Procedure, shortened: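 Values for tubulin, mitochondrial-mass and membrane-permeability phenotypes are per cents of cells with healthy nuclei. These cells were identified by CellPathfinder machine-learning gating of live cells that had been stained at seeding with Hoechst33342, BioTracker Green Microtubule Cytoskeleton Dye, MitoTracker Red and Annexin V Alexa Fluor 680 and imaged on a CQ1 microscope at 37°C and 5% CO2 after compound addition. The gating first set Hoechst high-intensity objects apart from normal cells, then split normal cells into healthy, pyknosed or fragmented nuclei, and pyknosed cells into mitotic or apoptotic.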
# [1] = 12 h, 1 µM, compound concentration 1 uM, replicate 1
# [2] = 12 h, 1 µM, compound concentration 1 uM, replicate 2
# [3] = 12 h, 10 µM, compound concentration 10 uM, replicate 1
# [4] = 12 h, 10 µM, compound concentration 10 uM, replicate 2
# [5] = 24 h, 1 µM, compound concentration 1 uM, replicate 1
# [6] = 24 h, 1 µM, compound concentration 1 uM, replicate 2
# [7] = 24 h, 10 µM, compound concentration 10 uM, replicate 1
# [8] = 24 h, 10 µM, compound concentration 10 uM, replicate 2
# [9] = 48 h, 1 µM, compound concentration 1 uM, replicate 1
# [10] = 48 h, 1 µM, compound concentration 1 uM, replicate 2
# [11] = 48 h, 10 µM, compound concentration 10 uM, replicate 1
# [12] = 48 h, 10 µM, compound concentration 10 uM, replicate 2
structure (smiles),measurement,setting,value
Cc1cnc(-c2cc(N3CCN(C(=O)CCS(C)(=O)=O)CC3)ncc2Cl)c(C)c1,Population Apoptotic (%),[1],36%
same,Population Fragmented Nuclei (%),[1],9%
same,Population Healthy Nuclei (%),[1],71%
same,Population Hoechst High Intensity Objects (%),[1],1%
same,Population Membrane Permeable-Phenotype (%),[1],0%
same,Population Mitochondria Different-Phenotype (%),[1],7%
same,Population Mitotic Cells (%),[1],63%
same,Population Normal (%),[1],98%
same,Population Pyknosed Nuclei (%),[1],19%
same,Population Tubulin-Different-Phenotype (%),[1],20%
same,Total Cell Count,[1],99
same,Population Apoptotic (%),[2],31%
same,Population Fragmented Nuclei (%),[2],22%
same,Population Healthy Nuclei (%),[2],36%
same,Population Hoechst High Intensity Objects (%),[2],9%
same,Population Membrane Permeable-Phenotype (%),[2],7%
same,Population Mitochondria Different-Phenotype (%),[2],10%
same,Population Mitotic Cells (%),[2],68%
same,Population Normal (%),[2],90%
same,Population Pyknosed Nuclei (%),[2],41%
same,Population Tubulin-Different-Phenotype (%),[2],50%
same,Total Cell Count,[2],85
same,Population Apoptotic (%),[3],40%
same,Population Fragmented Nuclei (%),[3],13%
same,Population Healthy Nuclei (%),[3],71%
same,Population Hoechst High Intensity Objects (%),[3],4%
same,Population Membrane Permeable-Phenotype (%),[3],1%
same,Population Mitochondria Different-Phenotype (%),[3],2%
same,Population Mitotic Cells (%),[3],60%
same,Population Normal (%),[3],95%
same,Population Pyknosed Nuclei (%),[3],14%
same,Population Tubulin-Different-Phenotype (%),[3],24%
same,Total Cell Count,[3],142
same,Population Apoptotic (%),[4],26%
same,Population Fragmented Nuclei (%),[4],21%
same,Population Healthy Nuclei (%),[4],63%
same,Population Hoechst High Intensity Objects (%),[4],1%
same,Population Mitotic Cells (%),[4],73%
same,Population Normal (%),[4],98%
same,Population Pyknosed Nuclei (%),[4],15%
same,Population Tubulin-Different-Phenotype (%),[4],37%
same,Total Cell Count,[4],121
same,Population Apoptotic (%),[5],54%
same,Population Fragmented Nuclei (%),[5],10%
same,Population Healthy Nuclei (%),[5],76%
same,Population Hoechst High Intensity Objects (%),[5],6%
same,Population Membrane Permeable-Phenotype (%),[5],2%
same,Population Mitochondria Different-Phenotype (%),[5],4%
same,Population Mitotic Cells (%),[5],45%
same,Population Normal (%),[5],93%
same,Population Pyknosed Nuclei (%),[5],12%
same,Population Tubulin-Different-Phenotype (%),[5],30%
same,Total Cell Count,[5],97
same,Population Apoptotic (%),[6],47%
same,Population Fragmented Nuclei (%),[6],35%
same,Population Healthy Nuclei (%),[6],38%
same,Population Hoechst High Intensity Objects (%),[6],10%
same,Population Membrane Permeable-Phenotype (%),[6],3%
same,Population Mitochondria Different-Phenotype (%),[6],0%
same,Population Mitotic Cells (%),[6],52%
same,Population Normal (%),[6],89%
same,Population Pyknosed Nuclei (%),[6],25%
same,Population Tubulin-Different-Phenotype (%),[6],61%
same,Total Cell Count,[6],91
same,Population Apoptotic (%),[7],46%
same,Population Fragmented Nuclei (%),[7],10%
same,Population Healthy Nuclei (%),[7],79%
same,Population Hoechst High Intensity Objects (%),[7],0%
same,Population Membrane Permeable-Phenotype (%),[7],2%
same,Population Mitochondria Different-Phenotype (%),[7],6%
same,Population Mitotic Cells (%),[7],53%
same,Population Normal (%),[7],99%
same,Population Pyknosed Nuclei (%),[7],9%
same,Population Tubulin-Different-Phenotype (%),[7],28%
same,Total Cell Count,[7],135
same,Population Apoptotic (%),[8],42%
same,Population Fragmented Nuclei (%),[8],19%
same,Population Healthy Nuclei (%),[8],67%
same,Population Hoechst High Intensity Objects (%),[8],4%
same,Population Mitochondria Different-Phenotype (%),[8],9%
same,Population Mitotic Cells (%),[8],57%
same,Population Normal (%),[8],95%
same,Population Pyknosed Nuclei (%),[8],12%
same,Population Tubulin-Different-Phenotype (%),[8],38%
same,Total Cell Count,[8],116
same,Population Apoptotic (%),[9],69%
same,Population Fragmented Nuclei (%),[9],19%
same,Population Healthy Nuclei (%),[9],58%
same,Population Hoechst High Intensity Objects (%),[9],2%
same,Population Membrane Permeable-Phenotype (%),[9],0%
same,Population Mitochondria Different-Phenotype (%),[9],1%
same,Population Mitotic Cells (%),[9],30%
same,Population Normal (%),[9],97%
same,Population Pyknosed Nuclei (%),[9],21%
same,Population Tubulin-Different-Phenotype (%),[9],33%
same,Total Cell Count,[9],109
same,Population Apoptotic (%),[10],36%
same,Population Fragmented Nuclei (%),[10],40%
same,Population Healthy Nuclei (%),[10],47%
same,Population Hoechst High Intensity Objects (%),[10],5%
same,Population Membrane Permeable-Phenotype (%),[10],12%
same,Population Mitochondria Different-Phenotype (%),[10],9%
same,Population Mitotic Cells (%),[10],63%
same,Population Normal (%),[10],94%
same,Population Pyknosed Nuclei (%),[10],12%
same,Population Tubulin-Different-Phenotype (%),[10],70%
same,Total Cell Count,[10],92
same,Population Apoptotic (%),[11],50%
same,Population Fragmented Nuclei (%),[11],21%
same,Population Healthy Nuclei (%),[11],69%
same,Population Hoechst High Intensity Objects (%),[11],2%
same,Population Membrane Permeable-Phenotype (%),[11],0%
same,Population Mitochondria Different-Phenotype (%),[11],7%
same,Population Mitotic Cells (%),[11],50%
same,Population Normal (%),[11],97%
same,Population Pyknosed Nuclei (%),[11],8%
same,Population Tubulin-Different-Phenotype (%),[11],33%
same,Total Cell Count,[11],141
same,Population Apoptotic (%),[12],75%
same,Population Fragmented Nuclei (%),[12],29%
same,Population Healthy Nuclei (%),[12],61%
same,Population Hoechst High Intensity Objects (%),[12],3%
same,Population Membrane Permeable-Phenotype (%),[12],2%
same,Population Mitochondria Different-Phenotype (%),[12],5%
same,Population Mitotic Cells (%),[12],25%
same,Population Normal (%),[12],96%
same,Population Pyknosed Nuclei (%),[12],9%
same,Total Cell Count,[12],131
